Experimental data from paper PMC5099076 (Journal of medicinal chemistry, 2015).

Tests used:
PDK1 = target: T1, PDK1 (Homo sapiens, UniProt O15530); format: biochemical; details: short peptide substrate, in vitro
T1 sequence (O15530 1-556): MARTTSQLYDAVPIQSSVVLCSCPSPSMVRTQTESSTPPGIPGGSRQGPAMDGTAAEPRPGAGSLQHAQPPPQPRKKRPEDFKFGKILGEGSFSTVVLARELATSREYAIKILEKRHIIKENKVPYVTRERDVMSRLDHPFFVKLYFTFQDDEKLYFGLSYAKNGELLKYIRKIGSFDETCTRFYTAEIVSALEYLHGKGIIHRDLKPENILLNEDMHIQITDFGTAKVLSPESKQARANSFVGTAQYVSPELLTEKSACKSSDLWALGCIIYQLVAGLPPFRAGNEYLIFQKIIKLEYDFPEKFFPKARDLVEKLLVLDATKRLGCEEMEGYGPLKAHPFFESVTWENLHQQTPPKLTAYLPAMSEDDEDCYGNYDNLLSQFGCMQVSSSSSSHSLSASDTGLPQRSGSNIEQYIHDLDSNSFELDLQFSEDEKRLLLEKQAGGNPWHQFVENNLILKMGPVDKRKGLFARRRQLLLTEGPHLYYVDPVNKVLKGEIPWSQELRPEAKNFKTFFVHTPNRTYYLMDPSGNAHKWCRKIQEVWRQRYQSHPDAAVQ

cruzain = assay: Cruzain assay; format: biochemical; details: unrelated enzyme, test for aggregation-based mechanism
Procedure, shortened: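 Test compound preincubated 5 min with 0.8 nM cruzain in 100 mM sodium acetate, pH 5.5, 5 mM DTT, with 0.01% Triton X-100 added where indicated. Reaction started with Z-FR-AMC; final 0.4 nM cruzain, 2.5 μM substrate, 0.5% DMSO. Fluorescence increase (ex 355/em 460 nm) recorded over 5 min. Run in duplicate; DMSO-only controls.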

Dynamic light scattering = format: physicochemical; details: under assay conditions
Procedure, shortened: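 Concentrated DMSO stocks of test compound diluted in assay buffer to a final 3.2% DMSO. Light scattering read with a 55 mW laser at 826.6 nm, 100% laser power, detector at 90°. Single-point measurements reported.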

PIF pocket of PDK1 = target: T2, PIF pocket of PDK1 (Homo sapiens, UniProt O15530); assay: Fluorescence polarization; format: binding
T2 sequence (O15530 1-556): T1 sequence (O15530 1-556)

## O=P(O)(O)[C@H](NC[C@@H]1CCCc2ccccc21)c1ccc(F)cc1 [compound 3]
PDK1
  Maximal stimulation of PDK1 activity: ~ 1.8 fold
cruzain
  Nonspecific inhibition of cruzain: nor did either compound nonspecifically inhibit
Dynamic light scattering
  Formation of colloidal aggregates: Neither compound formed colloidal aggregates

## Cc1ccc(OCCSc2nc3ccccc3n2CC(=O)O)c(C)c1 [compound 1]
PIF pocket of PDK1; binding energy (ΔG, kcal/mol) per non-hydrogen atom
  LE (ligand efficiency): 0.25 kcal/mol per non-hydrogen atom
PDK1
  Maximal stimulation of PDK1 activity: ~ 1.8 fold
cruzain
  Nonspecific inhibition of cruzain: nor did either compound nonspecifically inhibit
Dynamic light scattering
  Formation of colloidal aggregates: Neither compound formed colloidal aggregates

## O=C(O)C/C(=C/c1cccc(C(F)(F)F)c1)c1nc2ccccc2o1 [compound 2]
PIF pocket of PDK1; FP competitive binding assay
  Binding to PDK1 (in words): negligible
